# Measured values pooled from the literature.
# Compare with care: the assays were run in different laboratories.
# Effect on: cell growth or viability
Compound,cell line,test,conditions,measurement,result
O=C(CCCCCCC(=O)Nc1ccccc1)NO,HBL1,ATP luminescence,"0.1 µM, 5 days",viability,132%
OCc1coc(-c2nn(Cc3ccccc3)c3ccccc23)n1,RBE,ATP luminescence,"46 µM, 72 h",inhibition,32%
COc1ccc2/c(=N/c3ccccc3NC(=O)N3CCOCC3)cc(-c3ccc4c(c3)OCCO4)oc2c1,MDA-MB-468,CCK-8,1 µM,inhibition,18.7%
NCc1ccc(-c2nn(Cc3ccccn3)c3cccnc23)o1,RBE,ATP luminescence,"46 µM, 72 h",inhibition,74%
NCC(=O)Nc1ccccc1/N=c1\cc(-c2ccc3c(c2)OCO3)oc2c([N+](=O)[O-])cccc12,MDA-MB-468,CCK-8,1 µM,inhibition,5.28%
O=C(/C=C/c1cccc(C(=O)NO)c1)NO,HBL1,ATP luminescence,"0.1 µM, 5 days",viability,119%
O=C(NC1CCCCC1)c1ccc(-c2nc3ccc4[nH]ncc4c3c3c2CCCC3)cc1,MV4-11,resazurin,72 h,GI50,4.3 µM
COCCC(=O)Nc1ccccc1/N=c1\cc(-c2ccc3nc(N)oc3c2)oc2ccccc12,MDA-MB-468,CCK-8,1 µM,inhibition,0.9%
Cc1n[nH]c2ccc3nc(-c4ccc(C(=O)NCCN5CCCC5)cc4)c4c(c3c12)CCCC4,MV4-11,resazurin,72 h,GI50,0.428 µM
CC(=O)OC[C@H]1O[C@@H](n2cnc(N)nc2=O)[C@H](OC(C)=O)[C@@H]1OC(C)=O,HBL1,ATP luminescence,"1 µM, 5 days",viability,94.3%
COc1ccc2/c(=N/c3ccccc3NC(=O)[C@H](C)N)cc(-c3ccc4c(c3)OCCO4)oc2c1,MDA-MB-468,CCK-8,1 µM,inhibition,13.4%
O=C(NCCCN1CCOCC1)c1ccc(-c2nc3ccc4[nH]ncc4c3c3c2CCCC3)cc1,MV4-11,resazurin,72 h,GI50,0.413 µM
COc1ccc2/c(=N/c3ccccc3NC(=O)[C@@H](N)C(C)(C)C)cc(-c3ccc4c(c3)OCCO4)oc2c1,MDA-MB-468,CCK-8,1 µM,inhibition,10.8%
CCN(Cc1ccccc1C)c1ccc(CO)c(Cl)c1,RBE,ATP luminescence,"46 µM, 72 h",inhibition,87%
CN(C)CCNC(=O)c1ccc(-c2nc3ccc4[nH]ncc4c3c3c2CCCCC3)cn1,MV4-11,resazurin,72 h,GI50,0.146 µM
OCc1ccc(-c2nn(Cc3ccccc3)c3ccc(F)cc23)o1,RBE,ATP luminescence,,IC50,0.977 µM
Cc1n[nH]c2ccc3nc(-c4ccc(C(=O)N(C)CCN(C)C)cc4)c4c(c3c12)CCCCC4,MV4-11,resazurin,72 h,GI50,0.522 µM
CS(=O)(=O)NCCC(=O)Nc1ccccc1/N=c1\cc(-c2ccc3nc(N)oc3c2)oc2ccccc12,MDA-MB-468,CCK-8,1 µM,inhibition,3.19%
COCCCNC(=O)c1ccc(-c2nc3ccc4[nH]ncc4c3c3c2CCCC3)cc1,MV4-11,resazurin,72 h,GI50,2.9 µM
COC(=O)CNC(=O)C(=O)OC,HBL1,ATP luminescence,"0.5 µM, 5 days",viability,113%
OCc1ccc(-c2nn(Cc3ccccc3F)c3ccccc23)o1,RBE,ATP luminescence,"46 µM, 72 h",inhibition,68%
CN(C)CCN(C)C(=O)c1ccc(-c2nc3ccc4[nH]ncc4c3c3c2CCCCC3)nc1,MV4-11,resazurin,72 h,GI50,1.2 µM
OCc1ccc(-c2ccn(Cc3ccccc3)n2)o1,RBE,ATP luminescence,"46 µM, 72 h",inhibition,47%
CN(C)CCN(C)C(=O)c1ccc(-c2nc3ccc4[nH]ncc4c3c3c2CCCCC3)cc1,MV4-11,resazurin,72 h,GI50,0.383 µM
OCC1CCC(c2nn(Cc3ccccc3)c3ccccc23)O1 (stereo not shown),RBE,ATP luminescence,"46 µM, 72 h",inhibition,13%
Nc1nc2ccc(-c3c/c(=N\c4ccccc4NC(=O)CCN4CCOCC4)c4ccccc4o3)cc2o1,MDA-MB-468,CCK-8,1 µM,inhibition,0.34%
OCc1ccc(-c2nn(Cc3ccccc3)c3ccccc23)o1,RBE,ATP luminescence,"46 µM, 72 h",inhibition,75%
C[C@H](N)C(=O)Nc1ccccc1/N=c1\cc(-c2ccc3c(c2)OCCO3)oc2cc(F)ccc12,MDA-MB-468,CCK-8,1 µM,inhibition,12.8%
